OX1R antag-1: human HCRTR1 antagonism. O43613. CHO/OX1R cells, Fluo-8 calcium fluorescence, orexin A. inhibition, % at 5 µM. 330,000 tested, 0.43% active. AID 434989;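 active means inhibition above its plate's threshold, mean inhibition of all tested compounds on the plate plus 3 SD, cut at about 37% in these data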;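 further: 0% = orexin A challenge wells and 100% = SB-334867-A antagonist wells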
TAAR1 ag: agonists of human TAAR1 | activation, % at 3 µM | AID 624467 | CHO RD-HGA16 TAAR1, Fluo-8 calcium fluorescence; vehicle wells 0%, saturating PEA agonist 100% | 360,000 tested, 0.99% active | Q96RJ0;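 active means activation above the mean activation of all test compounds in the run plus 3 SD, cut at about 38% in these data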
Target sequence (Q96RJ0 whole entry, looked up): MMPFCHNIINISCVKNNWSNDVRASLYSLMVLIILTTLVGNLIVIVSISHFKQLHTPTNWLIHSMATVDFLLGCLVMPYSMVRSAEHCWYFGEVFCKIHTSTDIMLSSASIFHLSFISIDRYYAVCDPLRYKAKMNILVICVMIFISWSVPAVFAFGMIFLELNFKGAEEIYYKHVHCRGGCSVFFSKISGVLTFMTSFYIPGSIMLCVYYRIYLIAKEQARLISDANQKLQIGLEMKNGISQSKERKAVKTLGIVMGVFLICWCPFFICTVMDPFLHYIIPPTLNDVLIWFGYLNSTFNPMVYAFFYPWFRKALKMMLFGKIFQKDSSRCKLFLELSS
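Test system: RD-HGA16 (CHO) cells co-expressing Gα16 and hTAAR1; dosing: one-point dosing at 3 µM (nominal); timing: 17-24 h seeding, 75 min 37 °C dye, 30 min RT; signal: kinetic Fluo-8 calcium fluorescence; read-out basis: % activation relative to PEA EC100 response; controls: DMSO and PEA EC100; replicates: n 1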
CHO parental Ca: counter-screen for OX1R antagonists: effect in parental CHO cells | parental CHO-K1, ATP-induced calcium, Fluo-8 fluorescence | inhibition, % at 5.6 µM | 330,000 tested, 0.63% active | AID 463079;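 active means inhibition above that plate's mean sample inhibition plus 3 SD, cut at about 26% in these data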;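 further: 0% = ATP-challenged DMSO wells and 100% = DMSO wells without ATP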
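Test system: untransfected parental CHO cell line; also added: ATP stimulus; dosing: 5.6 µM, single dose; signal: calcium-sensitive Fluo-8 fluorescence; measure: percent inhibition of ATP-evoked calcium rise, normalized to controls; benchmarks: low control ATP plus DMSO, high control DMSO only; replication: one well per compound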
GPR7 antagonist: blocks human GPR7 receptor signaling; P48145; GPR7-expressing cells, fluorescence antagonist assay; inhibition, % at 4.4 µM; 290,000 tested, 1.1% active; AID 1861; in the data active means inhibition above about 16%, passing the limit was not always enough;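 further: cells stimulated with the agonist NPW; 0% = agonist with vehicle and 100% = vehicle without agonist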
Target sequence (P48145 whole entry, looked up): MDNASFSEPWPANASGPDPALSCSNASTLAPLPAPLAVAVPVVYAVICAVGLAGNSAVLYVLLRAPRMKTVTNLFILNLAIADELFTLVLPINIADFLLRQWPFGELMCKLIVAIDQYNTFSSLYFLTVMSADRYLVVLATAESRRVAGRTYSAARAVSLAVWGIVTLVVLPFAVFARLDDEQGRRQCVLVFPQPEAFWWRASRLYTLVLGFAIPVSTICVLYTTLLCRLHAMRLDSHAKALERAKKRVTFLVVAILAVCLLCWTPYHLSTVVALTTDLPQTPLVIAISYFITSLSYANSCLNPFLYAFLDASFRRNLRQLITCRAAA
OX1R antag-2: blocks the human orexin 1 receptor | OX1R-expressing cells, FRET antagonist read-out | inhibition, % at 6.6 µM | AID 485270 | O43613 | 330,000 tested, 1.8% active; in the data active means inhibition mostly above about 38%, no sharp cut-off; inactive means mostly below about 40%;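 further: 0% = agonist challenge alone and 100% = reference antagonist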
TAAR1 antag: human TAAR1 antagonism; Q96RJ0; CHO RD-HGA16 TAAR1, Fluo-8 calcium fluorescence, antagonist; inhibition, % at 3 µM; 360,000 tested, 1.5% active; AID 624466;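 active means inhibition above a per-plate cutoff, the mean inhibition of test compounds on that plate plus 3 SD, cut at about 49% in these data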;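 further: 0% = DMSO plus EC80 beta-PEA response and 100% = DMSO alone without agonist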
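Material: RD-HGA16 CHO cells with stable hTAAR1 and Gα16; Dosing: single nominal final test compound concentration of 3 µM; Schedule: seeding 17-24 h prior, 75-min 37 °C, 30-min RT dye loading; Detection: kinetic Fluo-8 calcium fluorescence measurement; Measure: % inhibition from peak post-agonist over basal fluorescence ratio; Benchmarks: vehicle and agonist controls.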
GPR7 antag cf: confirmation of human GPR7 antagonists. AID 1952. GPR7-expressing cells, calcium fluorescence antagonist mode. inhibition, % at 4.4 µM. shares compounds with GPR7 antagonist. 2,400 tested, 52% active; in the data active means inhibition above about 24%;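 further: stimulated with the GPR7 agonist NPW; 0% = agonist plus vehicle and 100% = vehicle alone without agonist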
MCHR1 antagonist: antagonizes human MCHR1, a GPR7 antagonist counter-screen; shares compounds with GPR7 antagonist; MCHR1-expressing cells, fluorescence antagonist assay; inhibition, % at 4.4 µM; 2,400 tested, 62% active; AID 2148; in the data active means inhibition above about 22%;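 further: 0% = vehicle with agonist and 100% = vehicle without agonist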
Starred values were filed as active, the others as inactive; nt = not tested or not shown. Hits are enriched below; roughly 4.6% of the tested compounds scored in any of these assays.

SMILES | OX1R antag-1 | TAAR1 ag | CHO parental Ca | GPR7 antagonist | OX1R antag-2 | TAAR1 antag | GPR7 antag cf | MCHR1 antagonist
CCOc1ccc(-n2c(SCC(=O)O)nc3sc4c(c3c2=O)CCCC4)cc1 | -18 | 0 | -16 | -20 | -5 | -6 | nt | nt
CCOP(=O)(OCC)C(NC(=O)Nc1ccccc1)c1ccccc1 (configuration not stated) | -19 | 1 | -12 | 10 | 8 | -10 | nt | nt
CSc1cccc(NC(=O)Nc2nc3c(C)cccc3s2)c1 | 4 | 5 | 14 | 23 | 22 | 38 | 33* | 76*
CCC(C)CCN1C(Nc2ccccc2)=NC[C@@H]1Cc1ccccc1 (some centres not stated) | -36 | 21 | -25 | nt | 14 | -9 | nt | 19
COC(=O)[C@@H](NC(=O)c1ccc2c(c1)S(=O)(=O)c1ccccc1C2=O)C(C)C | -41 | 2 | -8 | 22* | 73* | 15 | -3 | 6
CC(=O)c1cccc(NC(=O)N2CCCC2C(=O)Nc2cccc(C)c2C)c1 (configuration not stated) | -13 | 13 | 8 | -9 | 10 | 10 | nt | nt
S=C(NCCc1cccc(Cl)c1)NCc1ccccc1 | nt | nt | nt | 23* | nt | nt | 14 | 20
c1ccc(CNc2ncnc3c2oc2ccccc23)nc1 | -9 | 2 | -6 | -11 | 11 | 10 | nt | nt
C=CCN1CCN(c2ccncc2S(=O)(=O)N2CCCCC2)CC1 | -3 | 0 | -5 | 12 | 2 | -9 | nt | nt
Cc1ccc(C(=O)NCCc2ccccc2)cc1 | 4 | nt | -3 | -13 | 10 | nt | nt | nt
S=C(NCc1ccccc1)Nc1ccc(Cl)cc1 | 11 | 7 | 13 | 21* | 13 | 32 | 18 | 43*
CCOP(=O)(OCC)c1nc(-c2cccc3ccccc23)oc1NCc1ccc(OC)cc1 | -41 | 6 | -27 | -10 | 1 | -10 | nt | nt
CC(C)CNC(=O)c1cccc(NC(=O)C2CCCO2)c1 (configuration not stated) | -7 | 0 | -17 | -8 | 22 | -6 | nt | nt
CC1CCN(c2ccc3nnc(CCC(=O)Nc4ccc(F)c(F)c4)n3n2)CC1 | -28 | -2 | -19 | 28* | 15 | -26 | 37* | 40*
O=C(Cn1nnc2ccccc2c1=O)N[C@H](C(=O)O)c1ccccc1 | -7 | 4 | 5 | -13 | 6 | -15 | nt | nt
COc1cccc(N)c1 | nt | 2 | nt | nt | nt | 5 | nt | nt
COc1ccccc1-c1nnc(NC(=O)c2ccc(S(=O)(=O)N(C)C)cc2)o1 | -2 | 10 | -3 | 14 | 1 | -10 | nt | nt
O=C(Nc1ccc(Cl)cc1)C1CC(=O)n2c(nc3ccccc32)N1 (configuration not stated) | 10 | nt | -3 | 23* | 19 | nt | -9 | 2
CN(C)N=Nc1ccc(S(=O)(=O)NC(Cc2ccccc2)C(=O)O)cc1 (configuration not stated) | -1 | -1 | -4 | -5 | 1 | -8 | nt | nt
CCS(=O)(=O)c1ncc(Cl)c(C(=O)Nc2ccc(S(=O)(=O)N3CCCC(C)C3)cc2)n1 (configuration not stated) | 41* | 4 | 47* | 59* | 31 | 32 | 86* | 97*
CCN(c1ccccc1)S(=O)(=O)c1cc(C(=O)NCc2ccco2)ccc1C | 0 | 6 | -6 | nt | 0 | -1 | nt | nt
O=C(CSc1ncnc2scc(-c3ccccc3)c12)N1CCN(c2ccccc2F)CC1 | -29 | 0 | -9 | 27* | 17 | 20 | 25* | 34*
CCC(NC(=O)c1ccc2nc(Cc3ccc(OC)cc3)oc2c1)c1ccncc1 (configuration not stated) | 3 | 9 | 24 | 46* | 19 | 33 | 39* | 70*
Clc1ccc(CSCCc2ccncc2)cc1 | -7 | 14 | -12 | 23* | 30 | 6 | 9 | 26*
CCOC(=O)C1CCN(CCC(=O)Nc2ccccc2)CC1 | -4 | 4 | -10 | 51* | 13 | -19 | 3 | -4
SMILES | OX1R antag-1 | TAAR1 ag | CHO parental Ca | GPR7 antagonist | OX1R antag-2 | TAAR1 antag | GPR7 antag cf | MCHR1 antagonist
Cc1ccc(-c2nn(-c3ccccc3)cc2CNCc2ccccc2)cc1 | 8 | 30 | -5 | 23* | 13 | 31 | 41* | 53*
Cc1ccc(/C=C2\SC(=S)N(CCC(=O)N3CCCCC3)C2=O)cc1 | -17 | -3 | -8 | -10 | 9 | 3 | nt | nt
O=C(Nc1ccc(Cl)c(Cl)c1)N1CCOCC1 | nt | 6 | nt | -9 | nt | 7 | nt | nt
Cc1cccc(C)c1-n1c(C)nn(-c2ncc(C(F)(F)F)cc2Cl)c1=O | -19 | -1 | -16 | 0 | 6 | -29 | nt | nt
CCC(C)(C)c1ccc(OCCCC[n+]2cccc(C)c2)c(C(C)(C)CC)c1 | nt | 32 | nt | 21* | nt | -16 | 78* | 90*
CC(C)c1ccc(/C=C2\SC(N3CCOCC3)=NC2=O)cc1 | -21 | 3 | -17 | -5 | 27 | -45 | nt | nt
Cc1ccc(CC(=O)N2CCN(c3ccc([N+](=O)[O-])cc3)CC2)cc1 | -8 | -1 | 17 | 39* | 35 | 4 | 43* | 41*
O=[N+]([O-])c1ccc(S(=O)(=O)NCC2COc3ccccc3O2)cc1 (configuration not stated) | -18 | 5 | -4 | 5 | 6 | -10 | nt | nt
CC(=O)c1cc(N2CCOCC2)ccc1[N+](=O)[O-] | nt | 0 | nt | 6 | nt | -6 | nt | nt
Cc1sc(NC(=O)c2ccco2)c(CN2CCN(c3ccccn3)CC2)c1C | -24 | nt | -30 | 32* | 12 | nt | 13 | 49*
CC1=CC(C)(C)NC(=S)N1C(C)c1ccccc1 (configuration not stated) | -5 | -2 | -14 | 5 | 0 | 0 | nt | nt
S=C(NCc1ccc(Cl)cc1)NC1CCN(Cc2ccccc2)CC1 | 4 | 51* | 8 | 25* | 14 | 7 | 40* | 64*

High-throughput results as filed in PubChem BioAssay.
